ChEMBL document CHEMBL3232844, “Synthesis and structure activity relationships of schweinfurthin indoles” (2014)

Experiments:
Assay type in all cases: functional
CCRF-CEM = assay: Cytotoxicity against human CCRF-CEM cells; details: for CC50: read-out: pLC50 (the source's name) (converted); for TGI: read-out: pTGI (converted)
RPMI-8226 = assay: Cytotoxicity against human RPMI8226 cells; details: for TGI: read-out: pTGI (converted)
Method in brief: (§1)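 Tested in a 60-cell-line human tumor panel screen; the read-out is growth inhibition, reported as GI50 for each cell line.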

SR = assay: Cytotoxicity against human SR cells; details: for CC50: read-out: pLC50 (the source's name) (converted); for TGI: read-out: pTGI (converted)
Method in brief: (§2)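 Cell line run as part of the 60-cell-line screening panel; growth inhibition was reported as a GI50 for each line.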

HOP-62 = assay: Cytotoxicity against human HOP62 cells; details: for CC50: read-out: pLC50 (the source's name) (converted); for TGI: read-out: pTGI (converted); method in brief: as §1
HOP-92 = assay: Cytotoxicity against human HOP92 cells; details: for CC50: read-out: pLC50 (the source's name) (converted); for TGI: read-out: pTGI (converted); method in brief: as §1
COLO 205 = assay: Cytotoxicity against human COLO205 cells; details: for CC50: read-out: pLC50 (the source's name) (converted); for TGI: read-out: pTGI (converted); method in brief: as §1
SW-620 = assay: Cytotoxicity against human SW620 cells; details: for CC50: read-out: pLC50 (the source's name) (converted); for TGI: read-out: pTGI (converted); method in brief: as §2
SNB-19 = assay: Cytotoxicity against human SNB19 cells; details: for CC50: read-out: pLC50 (the source's name) (converted); for TGI: read-out: pTGI (converted); method in brief: as §1
Malme-3M = assay: Cytotoxicity against human MALME-3M cells; details: for CC50: read-out: pLC50 (the source's name) (converted); for TGI: read-out: pTGI (converted); method in brief: as §1
NCI-H322M = assay: Cytotoxicity against human NCI-H322M cells; details: for CC50: read-out: pLC50 (the source's name) (converted); for TGI: read-out: pTGI (converted); method in brief: as §1
NCI-H522 = assay: Cytotoxicity against human NCI-H522 cells; details: for CC50: read-out: pLC50 (the source's name) (converted); for TGI: read-out: pTGI (converted); method in brief: as §1
SK-MEL-28 = assay: Cytotoxicity against human SK-MEL-28 cells; details: for CC50: read-out: pLC50 (the source's name) (converted); for TGI: read-out: pTGI (converted); method in brief: as §1
SK-MEL-5 = assay: Cytotoxicity against human SK-MEL-5 cells; details: for CC50: read-out: pLC50 (the source's name) (converted); for TGI: read-out: pTGI (converted); method in brief: as §1
[1] = Cytotoxicity against human UACC62 cells; details: for GI50: UACC-62; for CC50: UACC-62, read-out: pLC50 (the source's name) (converted); for TGI: UACC-62, read-out: pTGI (converted); method in brief: as §2
PC-3 = assay: Cytotoxicity against human PC3 cells; details: for TGI: read-out: pTGI (converted); method in brief: as §1
[2] = Cytotoxicity against human Hs578T cells; details: Hs-578T; for TGI: read-out: pTGI (converted); method in brief: as §1
MDA-MB-468 = assay: Cytotoxicity against human MDA-MB-468 cells; details: for TGI: read-out: pTGI (converted); method in brief: as §1

Compound: COc1cc(/C=C/c2cc(OC)c3c(CC=C(C)C)c[nH]c3c2)cc2c1O[C@]1(C)CC[C@@H](O)C(C)(C)[C@H]1C2
- GI50 (CCRF-CEM): 209 nM
- CC50 (CCRF-CEM): > 100000 nM
- TGI (CCRF-CEM): 851 nM
- GI50 (RPMI-8226): 77.6 nM
- TGI (RPMI-8226): 355 nM
- GI50 (SR): 324 nM
- CC50 (SR): > 100000 nM
- TGI (SR): 5500 nM
- GI50 (HOP-62): 87.1 nM
- CC50 (HOP-62): 2340 nM
- TGI (HOP-62): 479 nM
- GI50 (HOP-92): 178 nM
- CC50 (HOP-92): 93300 nM
- TGI (HOP-92): 5620 nM
- GI50 (COLO 205): 219 nM
- CC50 (COLO 205): 1550 nM
- TGI (COLO 205): 479 nM
- GI50 (SW-620): 288 nM
- CC50 (SW-620): 4070 nM
- TGI (SW-620): 1120 nM
- GI50 (SNB-19): 398 nM
- CC50 (SNB-19): 28200 nM
- TGI (SNB-19): 4170 nM
- GI50 (Malme-3M): 2000 nM
- CC50 (Malme-3M): 91200 nM
- TGI (Malme-3M): 8710 nM
- GI50 (NCI-H322M): 6310 nM
- CC50 (NCI-H322M): > 100000 nM
- TGI (NCI-H322M): 39800 nM
- GI50 (NCI-H522): 646 nM
- CC50 (NCI-H522): 5250 nM
- TGI (NCI-H522): 2000 nM
- GI50 (SK-MEL-28): 347 nM
- CC50 (SK-MEL-28): 15800 nM
- TGI (SK-MEL-28): 2240 nM
- GI50 (SK-MEL-5): 263 nM
- CC50 (SK-MEL-5): 1480 nM
- TGI (SK-MEL-5): 676 nM
- GI50 [1]: 229 nM
- CC50 [1]: 9120 nM
- TGI [1]: 661 nM
- GI50 (PC-3): 240 nM
- LC50 (PC-3): > 100000 nM
- TGI (PC-3): 17400 nM
- GI50 [2]: 53.7 nM
- LC50 [2]: > 100000 nM
- TGI [2]: 692 nM
- GI50 (MDA-MB-468): 195 nM
- LC50 (MDA-MB-468): 10500 nM
- TGI (MDA-MB-468): 1100 nM

Compound: COc1cc(/C=C/c2cc(O)c3c(c2)C[C@@H]2C(C)(C)[C@H](O)CC[C@@]2(C)O3)cc2[nH]cc(CC=C(C)C)c12
- GI50 (CCRF-CEM): 87.1 nM
- CC50 (CCRF-CEM): > 100000 nM
- TGI (CCRF-CEM): 14800 nM
- GI50 (RPMI-8226): 11.2 nM
- CC50 (RPMI-8226; read-out: pLC50 (the source's name) (converted)): > 100000 nM
- TGI (RPMI-8226): 417 nM
- GI50 (SR): 155 nM
- CC50 (SR): > 100000 nM
- TGI (SR): 32400 nM
- GI50 (HOP-62): 50.1 nM
- CC50 (HOP-62): 40700 nM
- TGI (HOP-62): 1700 nM
- GI50 (HOP-92): 1150 nM
- CC50 (HOP-92): 81300 nM
- TGI (HOP-92): 22900 nM
- GI50 (COLO 205): 4170 nM
- CC50 (COLO 205): 21400 nM
- TGI (COLO 205): 9330 nM
- GI50 (SW-620): 302 nM
- CC50 (SW-620): 21400 nM
- TGI (SW-620): 4270 nM
- GI50 (SNB-19): 575 nM
- CC50 (SNB-19): 64600 nM
- TGI (SNB-19): 35500 nM
- GI50 (Malme-3M): 5370 nM
- CC50 (Malme-3M): > 100000 nM
- TGI (Malme-3M): 31600 nM
- GI50 (NCI-H322M): 18200 nM
- CC50 (NCI-H322M): 77600 nM
- TGI (NCI-H322M): 49000 nM
- GI50 (NCI-H522): 1660 nM
- CC50 (NCI-H522): 20900 nM
- TGI (NCI-H522): 7240 nM
- GI50 (SK-MEL-28): 676 nM
- CC50 (SK-MEL-28): 46800 nM
- TGI (SK-MEL-28): 10700 nM
- GI50 (SK-MEL-5): 1230 nM
- CC50 (SK-MEL-5): 7080 nM
- TGI (SK-MEL-5): 2140 nM
- GI50 [1]: 100 nM
- CC50 [1]: 33900 nM
- TGI [1]: 955 nM
- GI50 (PC-3): 1320 nM
- LC50 (PC-3): > 100000 nM
- TGI (PC-3): 43700 nM
- GI50 [2]: 10 nM
- LC50 [2]: > 100000 nM
- TGI [2]: 977 nM
- GI50 (MDA-MB-468): 182 nM
- LC50 (MDA-MB-468): 67600 nM
- TGI (MDA-MB-468): 4790 nM
